Laboratory results taken from ChEMBL document CHEMBL4376888, “Discovery of Potent, Selective, and Direct Acid Sphingomyelinase Inhibitors with Antidepressant Activity” (J Med Chem, 2020).
Calls of active or inactive are those of the source. No cut-off for these calls is given here.

What was measured:
[1] = target: T1, Sphingomyelin phosphodiesterase (Homo sapiens, UniProt P17405); experiment: Inhibition of human Huh7 cell derived acid sphingomyelinase using NBD-sphingomyelin as substrate after 30 mins by fluorescence based assay
T1 sequence (P17405 whole entry): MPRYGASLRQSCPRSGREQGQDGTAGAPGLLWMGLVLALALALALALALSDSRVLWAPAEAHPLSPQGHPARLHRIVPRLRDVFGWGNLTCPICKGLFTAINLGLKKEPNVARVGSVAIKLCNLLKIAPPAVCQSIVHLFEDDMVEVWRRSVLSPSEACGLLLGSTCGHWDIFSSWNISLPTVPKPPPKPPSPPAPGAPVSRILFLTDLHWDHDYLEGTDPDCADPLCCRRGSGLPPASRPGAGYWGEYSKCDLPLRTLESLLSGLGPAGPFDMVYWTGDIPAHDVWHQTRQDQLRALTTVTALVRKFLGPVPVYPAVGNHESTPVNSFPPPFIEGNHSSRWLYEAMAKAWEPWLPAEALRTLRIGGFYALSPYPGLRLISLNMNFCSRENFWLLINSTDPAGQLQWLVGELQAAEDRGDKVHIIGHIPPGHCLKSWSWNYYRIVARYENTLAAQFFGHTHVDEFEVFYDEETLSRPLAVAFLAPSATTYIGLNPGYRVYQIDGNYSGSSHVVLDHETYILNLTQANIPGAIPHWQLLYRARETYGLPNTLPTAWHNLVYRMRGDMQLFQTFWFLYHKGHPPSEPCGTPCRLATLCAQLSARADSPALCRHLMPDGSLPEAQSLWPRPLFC
How it was run: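 Cultured cells were lysed in 25 mM Tris-HCl pH 7.4, 5 mM EDTA, sonicated and cleared at 300 g. 400 μg protein incubated with NBD-sphingomyelin in 100 mM sodium acetate pH 4.7, 1% Triton X-100, 40 mM CaCl2, 100 μM ZnCl2. Inhibitors added in DMSO, 37 °C, 30 min. Stopped with chloroform/methanol 2:1; NBD-ceramide fluorescence after TLC.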

[2] = Drug uptake in human CMEC/D3 cells at 40 uM after 0.5 to 4 hrs by HPLC analysis; format: ADME, cell-based; details: hcmec/d3, 40 µM
How it was run: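 hCMEC/D3 cells seeded at 2×10^5/well and grown to 80%. Compound added at a final 40 μM; serum-free medium as control. At time points, cells washed with ice-cold PBS, lysed on ice 30 min, spun 12000 rpm, 4 °C, 15 min. Lysate protein by BCA and compound content measured; uptake rate = lysate concentration/dose concentration. n=3.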

[3] = Drug concentration in Sprague-Dawley rat brain at 48 mg/kg, ip after 0.5 hrs by LC-MS/MS analysis; format: ADME, organism-based; details: read-out: Drug uptake
How it was run: (§1)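 Nine female SD rats, three per time point, single ip dose of 48 mg/Kg. At 0.5, 2 and 4 h rats were anesthetized with CO2. Heart blood was taken into EDTA-K2 and centrifuged 1500 g, 10 min, for plasma. Brain was weighed and homogenized 1:5 in 20% methanol-water. LC-MS/MS on a C18 column. Mean of 3.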

[4] = Drug concentration in Sprague-Dawley rat brain at 48 mg/kg, ip after 2 hrs by LC-MS/MS analysis; format: ADME, organism-based; details: read-out: Drug uptake; how it was run: as §1
[5] = Drug concentration in Sprague-Dawley rat brain at 48 mg/kg, ip after 4 hrs by LC-MS/MS analysis; format: ADME, organism-based; details: read-out: Drug uptake; how it was run: as §1
[6] = Drug concentration in Sprague-Dawley rat plasma at 48 mg/kg, ip after 0.5 hrs by LC-MS/MS analysis; format: ADME, organism-based; how it was run: as §1
[7] = Drug concentration in Sprague-Dawley rat plasma at 48 mg/kg, ip after 2 hrs by LC-MS/MS analysis; format: ADME, organism-based; how it was run: as §1
[8] = Drug concentration in Sprague-Dawley rat plasma at 48 mg/kg, ip after 4 hrs by LC-MS/MS analysis; format: ADME, organism-based; how it was run: as §1
[9] = Ratio of drug uptake in Sprague-Dawley rat brain to plasma at 48 mg/kg, ip after 30 mins by LC-MS/MS analysis; format: ADME, organism-based; details: read-out: BPR; how it was run: as §1
[10] = Ratio of drug uptake in Sprague-Dawley rat brain to plasma at 48 mg/kg, ip after 2 hrs by LC-MS/MS analysis; format: ADME, organism-based; details: read-out: BPR; how it was run: as §1
[11] = Ratio of drug uptake in Sprague-Dawley rat brain to plasma at 48 mg/kg, ip after 4 hrs by LC-MS/MS analysis; format: ADME, organism-based; details: read-out: BPR; how it was run: as §1
[12] = test system: Rattus norvegicus; experiment: Antidepressant activity in ip dosed Sprague-Dawley rat model of reserpine-induced depression assessed as increase in sugar consumption treated twice daily for 2 weeks measured after 2 days of […] followed by 20 hrs water depletion and fasting by sugar water preference test; format: functional, organism-based
How it was run: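 Reserpine model (4 mg/Kg ip daily) in female SD rats, treated ip twice daily for two weeks in DMSO/Tween 80/glucose vehicle. Drinking water replaced with 10% sucrose for 48 h, then food and water withheld for 20 h. Rats then given 10% sucrose and intake volume measured. n=8, mean ± SD.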

[13] = test system: Rattus norvegicus; experiment: Antidepressant activity in Sprague-Dawley rat model of reserpine-induced depression assessed as increase in times passing the grid at 6 to 24 mg/kg, ip administered twice daily for 2 weeks measured for 5 mins by open field test; format: functional, organism-based
How it was run: (§2)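 Female SD rats (6-8 weeks, 200 g) given reserpine 4 mg/Kg ip daily to induce depression; test agent in 5% DMSO, 2% Tween 80, 5% glucose, ip twice daily for two weeks. Open field: 100×100 cm box, 25 squares, walls about 42 cm, tested 7:30–12:00. Rat placed in central square; centre time, grid crossings, rearing and grooming recorded over 5 min. n=8, mean ± SD.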

[14] = test system: Rattus norvegicus; experiment: Antidepressant activity in Sprague-Dawley rat model of reserpine-induced depression assessed as increase in frequency of upright at 6 to 24 mg/kg, ip administered twice daily for 2 weeks measured for 5 mins by open field test; format: functional, organism-based; how it was run: as §2
[15] = test system: Rattus norvegicus; experiment: Antidepressant activity in Sprague-Dawley rat model of reserpine-induced depression assessed as increase in grooming frequency at 6 to 24 mg/kg, ip administered twice daily for 2 weeks measured for 5 mins by open field test; format: functional, organism-based; how it was run: as §2
[16] = test system: Rattus norvegicus; experiment: In vivo inhibition of acid sphingomyelinase in Sprague-Dawley rat model of reserpine-induced depression assessed as residual enzyme activity in hippocampus at 24 mg/kg, ip administered twice daily for 2 weeks measured post-last dose by NBD-sphingomyelin substrate-based fluorescence assay (reference value: 73%); format: functional
How it was run: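 Cortex and hippocampus taken from half brain of reserpine-model rats treated ip twice daily for two weeks. Total protein by BCA. ASM assay on 300 μg protein with 4 μg NBD-sphingomyelin, run as the in vitro assay. NBD-ceramide fluorescence on TLC, expressed relative to normal control set at 100%. n=5, mean ± SD.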

[17] = test system: Rattus norvegicus; experiment: Reversal of reserpine-induced inhibition of neurogenesis in ip dosed Sprague-Dawley rat hippocampus administered twice daily for 2 weeks by EDU-incorporation assay; format: functional, organism-based
How it was run: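 Rats given EDU 8 mg/kg twice in 1 day and sacrificed 96 h later. Brains shock-frozen and sectioned, washed with 2 mg/mL glycine and PBS, stained with 1X Click-iT solution for 30 min, washed with 0.5% Triton X-100. Counterstained with 1X Hoechst 33342 for 30 min, then imaged by fluorescence microscopy. n=5.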

[18] = test system: Rattus norvegicus; experiment: In vivo inhibition of acid sphingomyelinase in Sprague-Dawley rat model of reserpine-induced depression assessed as reduction in enzyme activity in cerebral cortex at 24 mg/kg, ip administered twice daily for 2 weeks measured post-last dose by NBD-sphingomyelin substrate-based fluorescence assay (reference value: 53%); parameters: scale not given: the % may be the effect or the level left

IC50 [1]: 320 nM
Drug uptake [2]: Active
concentration at 0.5 h [3]: 2120 ng/g
concentration at 2 h [4]: 4760 ng/g
concentration at 4 h [5]: 1300 ng/g
concentration at 0.5 h [6]: 709 ng/mL
concentration at 2 h [7]: 762 ng/mL
concentration at 4 h [8]: 144 ng/mL
Kp at 0.5 h [9]: 2.94
Kp at 2 h [10]: 6.49
Kp at 4 h [11]: 9.55
Compound: O=C(NO)c1cc(OCc2ccc(-c3ccc(Cl)cc3)cc2)no1
Activity [12]: Dose-dependent effect
Activity [13]: Active
Activity [14]: Active
Activity [15]: Active
Activity [16]: 33%
Activity [17]: Dose-dependent effect
Activity [18]: 27%
